Data set [1] has as its system immune-complex stimulated ISG panel in PBMCs. The experiment in a line: Five-gene ISG panel in PBMCs stimulated with SLE immune complexes. It counts as cell-based, human. The settings on record: HCQ 1 μM. The method, boiled down: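 PBMCs were pre-treated 30 min with test compound, HCQ or 0.1% DMSO, then stimulated 20 h with SLE serum pre-complexed with U-937 necrotic extract. RNA was extracted and ISGs quantified by qRT-PCR with the 2−ΔΔCt method against 18S rRNA, using biological replicates. Global ISG induction was derived by normalizing each ISG's relative induction to 100%.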

The subject of data set [2] is ssRNA driven IFN transcripts in human PBMCs. Kind of data set: ISG expression in human PBMCs stimulated with ssRNA. It counts as cell-based. The settings on record: HCQ vs MHV370. The method, boiled down:
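PBMCs were pre-incubated 30 min with test compound or HCQ, then stimulated with ssRNA at doses from earlier work. RNA was extracted, and ISG transcripts were quantified by qRT-PCR with the 2−ΔΔCt method against 18S rRNA, using biological replicates. Each ISG's induction was normalized to 100% to give a panel signature.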

The test system of data set [3] is SLE immune-complex-driven IFN-α response in PBMCs. Kind of data set: IFN-α release from PBMCs stimulated with SLE patient sera immune complexes. The format is cell-based, human.
Data set [4] has as its system IFN-α accelerated NZB/W F1 model. To be noted: cited from earlier work.
The subject of data set [5] is SLE patients. To be noted: cited from earlier work.
Data set [6] deals with SLE patients. To be noted: BLISS trial, cited from earlier work.

This is an account of results in paper PMC10213863 (Cell Reports Medicine, 2023).

Read-outs that look alike come from different tables or passages of the source.

Take `CCN(CCO)CCCC(C)Nc1ccnc2cc(Cl)ccc12` (stereo not drawn) [HCQ, hydroxychloroquine, reference compound]: the “expression of a five-panel ISG signature” value in data set [1] is on record as “only mildly effective”. Further, the “fold less potent antagonist of ISG expression than MHV370” value in data set [2] is reported as 3,300 fold. Further, in data set [3] (HCQ 1 μM (matched steady-state blood exposure of SLE patients), PBMCs), the “inhibition of immune-complex-driven IFN-α responses by serum category” value is recorded as “strongest inhibition of IFN-α responses elicited by dsDNA immune complexes”. The “fold lower potency than MHV370, immune-complex-induced IFN-α” value in data set [3] (HCQ vs MHV370) is “approximately 1,000 fold”.

On to `N#Cc1ccc(N2C[C@H](N)C[C@H](C(F)(F)F)C2)c2cccnc12` [M5049], for which the “efficacy in IFN-α accelerated NZB/W F1 model” value in data set [4] is reported as “showed efficacy”.

As for “anifrolumab: antibody drug which interferes with type I IFN signaling”, the “herpes virus infections in treated patients” value in the data set on SLE patients [5] was “increased”. For the same molecule, in the data set with SLE patients [5] (one of two phase 3 studies), the “predefined endpoint in phase 3 studies” value is “failed to reach its predefined endpoint”.

Turning to “belimumab: antibody drug which interferes with B cell expansion”, the “SRI (SLE responder index) response rate above placebo” value with SLE patients [6] (1 mg/kg) is reported as 7%; in the data set on SLE patients [6] (10 mg/kg) it was 14%.
